From PubChem
A selection: hits, their analogues and other compounds. The true share with any hit is near 1.2%.
procasp3 activ: activates human procaspase-3. recombinant procaspase-3 D3A, Ac-DEVD-pNA absorbance 405 nm. AID 463141. activation, % at 8.5 µM. hit rate 0.11% among 330,000. P42574;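 active means activation above the mean of all tested compounds plus 3 SD, cut at about 21% in these data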
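Assay system – Procaspase-3 D3A mutant, all three cleavage aspartates alanine · Controls – DMSO-only low control, 5 µM PC-3 D3A high control · Schedule – 1 h compound preincubation, 2 h substrate hydrolysis at 25 °C · Signal – 405 nm absorbance of p-nitroaniline, reads at 0 and 120 min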
IDE cell inh: inhibitors of human insulin-degrading enzyme in cells; hit rate 0.41% among 320,000; HEK cells, FAbetaB cleavage, fluorescence polarization; inhibition, % at 5.59 µM;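 active means percent inhibition above the average of all tested compounds plus 3 SD, set per screening campaign, cut at about 16% in these data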;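 further: IDE supplied by intact live HEK cells; FP after avidin binding of uncleaved biotin substrate so inhibition keeps polarization high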
IDE cell activ: activators of human insulin-degrading enzyme in cells | P14735 | activation, % at 5.96 µM | HEK cells, FAbeta-B cleavage, fluorescence polarization; 0% vehicle, 100% cell-free pure enzyme wells | hit rate 0.073% among 340,000 | AID 493087;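 active means activation above the mean of all tested compounds plus 3 SD, set per screening campaign, cut at about 17% in these data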
TPT1 inhibitor: inhibitors of Candida albicans tRNA 2'-phosphotransferase TPT1; recombinant caTPT1, FP RNA substrate dephosphorylation; inhibition, % at 5 µM; hit rate 0.81% among 300,000; AID 1962;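 active means inhibition above the mean of all tested compounds plus 3 SD, set per screening campaign, cut at about 24% in these data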
proCasp7 act: activates human procaspase-7, counter-screen for procaspase-3 activators | P55210 | recombinant procaspase-7, Ac-DEVD-pNA absorbance 405 nm; D23A/D198A/D206A triple mutant, cannot self-cleave; scale: DMSO 0, 5 µM enzyme 100 | activation, % at 8.5 µM | hit rate 0.093% among 330,000 | AID 463210;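 active means percent activation above the screen-wide mean plus 3 SD, cut at about 25% in these data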
Target sequence (P55210 whole entry D23A/D198A/D206A): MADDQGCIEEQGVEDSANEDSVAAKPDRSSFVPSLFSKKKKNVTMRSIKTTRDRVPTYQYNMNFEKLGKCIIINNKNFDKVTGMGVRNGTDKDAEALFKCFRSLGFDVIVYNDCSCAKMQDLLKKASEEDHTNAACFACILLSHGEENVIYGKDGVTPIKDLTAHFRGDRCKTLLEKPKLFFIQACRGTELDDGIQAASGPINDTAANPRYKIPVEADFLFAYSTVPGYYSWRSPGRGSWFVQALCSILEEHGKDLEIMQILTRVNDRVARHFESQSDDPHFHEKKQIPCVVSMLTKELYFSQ
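Replicates: singlicate. Assay system: Procaspase-7 triple mutant (PC-7 D3A). Signal: 405 nm absorbance of p-nitroaniline. Times: 1 h preincubation, 2 h reaction. Buffer or medium: Zinc-free HEPES pH 7.4 with 300 mM NaCl, 0.01% Triton X-100. Also added: DEVD-pNA substrate. Benchmarks: DMSO wells as 0%, DMSO with 5 µM added PC-7 as 100%.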
TPT1 inh confirm: confirmation of Candida albicans TPT1 inhibitors; shares compounds with TPT1 inhibitor; recombinant caTPT1, fluorescence polarization, RNase T1 coupled; inhibition, % at 5 µM; hit rate 74% among 2,400;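 active means inhibition above the primary screen limit, the mean inhibition of all tested compounds plus 3 SD, cut at about 25% in these data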
RNase T1 counter: RNase T1 inhibition in TPT1 counter-screen. RNase T1 cleavage, fluorescence polarization, 1536-well. hit rate 83% among 2,400. shares compounds with TPT1 inhibitor. inhibition, % at 5 µM;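 active means inhibition above the solvent-only control well mean plus 3 SD, limit set per screening run, cut at about 23% in these data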;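 further: inhibitors block cleavage so intact labeled substrate keeps polarization high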
Target sequence (P00651 whole entry, looked up): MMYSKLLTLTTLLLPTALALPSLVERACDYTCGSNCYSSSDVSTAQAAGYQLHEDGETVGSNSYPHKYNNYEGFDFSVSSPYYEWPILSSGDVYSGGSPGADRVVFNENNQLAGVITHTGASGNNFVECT
Large screens that a line does not name were inactive (follow-up assays come after a bar, where shown).

Cc1cccc(OCC(=O)OC(C)C(=O)Nc2ccc(Cl)cn2)c1 (stereo not drawn)	none
O=C1CC(=O)Nc2cc(S(=O)(=O)N3CCOc4ccc(Cl)cc43)ccc2N1	none
CCC1CCC/C1=N\NC(=O)c1ccccc1C (stereo not drawn)	none
CC(=O)Oc1ccc(C(=O)Nc2ccccc2C(=O)N2CCCC2)cc1	TPT1 inhibitor 49.1 | TPT1 inh confirm inactive | RNase T1 counter inactive
O=c1[nH]ncc2c3ccccc3n(Cc3cccc(Cl)c3)c12	TPT1 inhibitor 69.2 | TPT1 inh confirm 156.8 | RNase T1 counter 136.8
CC(=O)c1cccc(OCc2cc(C(=O)NCc3nc(C)c(C)s3)no2)c1	none
COc1ccc(C(=O)N2C(=S)NC(=O)/C2=C\c2ccc(C)cc2)cc1	TPT1 inhibitor 34.2 | TPT1 inh confirm 41.8 | RNase T1 counter 57.0
CCOC(=O)c1c(C)nc(C)c2c(=O)oc3ccccc3c12	none
CN(CC(=O)Nc1ccccc1Cl)C(=O)CSc1nc2ccccc2s1	none
O=[N+]([O-])c1ccc(O)c(N=Cc2sc3ccccc3c2O)c1	TPT1 inhibitor 42.1 | TPT1 inh confirm 38.0 | RNase T1 counter 53.5
Cc1cc(/C=N/Nc2ccc([N+](=O)[O-])cn2)c(C)n1-c1ccc(C(=O)O)cc1	TPT1 inhibitor 53.5 | TPT1 inh confirm 68.0 | RNase T1 counter 78.7
COc1ccc2c(/C=N/Nc3ccc(C(=O)O)cc3)c[nH]c2c1	TPT1 inhibitor 56 | TPT1 inh confirm 39 | RNase T1 counter 50
O=C(O)CC(C(=O)O)N1C(=O)/C(=C/c2ccc(-c3nc4ccccc4s3)o2)SC1=S (stereo not drawn)	TPT1 inhibitor 91 | TPT1 inh confirm 109 | RNase T1 counter 114
O=C(COc1ccccc1Cl)NCCCNC(=O)c1ccco1	none
O=C(N/C=C/c1ccco1)Nc1cccc(Cl)c1	TPT1 inhibitor 34.3 (no result: IDE cell activ) | TPT1 inh confirm inactive | RNase T1 counter inactive
CC(C)(C)C(=O)NC(=S)NNC(=O)c1sc2ccccc2c1Cl	TPT1 inhibitor 27.1 | TPT1 inh confirm inactive | RNase T1 counter inactive
CCn1c(-c2cc(-c3cc(OC)ccc3OC)nc3ccccc23)n[nH]c1=S	none
N#Cc1cnc(SCCc2ccccc2)nc1N	TPT1 inhibitor 39 | TPT1 inh confirm 32 | RNase T1 counter 42
COc1ccc(OC)c(/C=N/NC(=O)c2cc3c(OC)cc(OC)cc3[nH]2)c1	none
CC(C)(CC(=O)O)CC(=O)N1CCCN(c2nc3ccc(Cl)cc3s2)CC1	none
O=[N+]([O-])c1ccc(/C=N/Nc2ccnc3cc(Cl)ccc23)o1	TPT1 inhibitor 68 | TPT1 inh confirm 62 | RNase T1 counter 78
O=C1CCCN1c1nccs1	none
CCc1ccc(C(=O)Nc2ccc(OC)c(S(=O)(=O)N3CCOCC3)c2)cc1	none
Cc1cc(C=C2C(=O)c3ccccc3C2=O)c(C)n1-c1ccc(C(=O)O)cc1	TPT1 inhibitor 27 | TPT1 inh confirm 35 | RNase T1 counter 47
CCN(CC)c1ccc2cc(-c3nc4ccccc4n3C)c(=O)oc2c1	TPT1 inhibitor 80.8 | TPT1 inh confirm 80.6 | RNase T1 counter 84.8
CC(C)(C)C(=O)Nc1cc(S(=O)(=O)N2CCCCC2)ccc1N1CCCCC1	none
N#Cc1cc(NC(=O)c2ccc(F)cc2)c(=O)n2c1[nH]c1ccccc12	TPT1 inhibitor 28 (no result: IDE cell activ) | TPT1 inh confirm 30 | RNase T1 counter 38
COc1ccc(NC(=O)c2cc(S(=O)(=O)Nc3ccc(OC)cc3)cs2)cc1	TPT1 inhibitor 47.4 | TPT1 inh confirm inactive | RNase T1 counter inactive
Cc1nnsc1Sc1ccccc1C(=O)O	none
COc1cccc2cc(C(=O)C3=C(O)C(=O)N(c4cc(C)on4)C3c3cccs3)oc12 (stereo not drawn)	TPT1 inhibitor 30.8 | TPT1 inh confirm inactive | RNase T1 counter 35.5
Cc1cc(C)c(OCC(O)CN2CCN(C(=O)c3ccccc3)CC2)c(C)c1 (stereo not drawn)	none
Cc1ccccc1NC(=O)CCN1CCc2ccccc2C1	none
Cc1cc(N/N=C/c2ccc([N+](=O)[O-])o2)nc2ccccc12	TPT1 inhibitor 49 | TPT1 inh confirm 50 | RNase T1 counter 64
